Measured values as given in ChEMBL document CHEMBL2396554, “Synthesis and biological evaluation of metabolites of 2-n-butyl-9-methyl-8-[1,2,3]triazol-2-yl-9H-purin-6-ylamine (ST1535), a potent antagonist of the A2A adenosine receptor for the treatment of Parkinson's disease” (J Med Chem, 2013).
Calls of active or inactive are those of the source. No cut-off for these calls is given here.

What was measured:
[1] = target: T1, Adenosine receptor A1 (Homo sapiens) (UniProt P30542); assay: Inhibition of human recombinant adenosine A1 receptor expressed in CHO-K1 cells at 10 uM; type: cell-based
T1 sequence (whole entry): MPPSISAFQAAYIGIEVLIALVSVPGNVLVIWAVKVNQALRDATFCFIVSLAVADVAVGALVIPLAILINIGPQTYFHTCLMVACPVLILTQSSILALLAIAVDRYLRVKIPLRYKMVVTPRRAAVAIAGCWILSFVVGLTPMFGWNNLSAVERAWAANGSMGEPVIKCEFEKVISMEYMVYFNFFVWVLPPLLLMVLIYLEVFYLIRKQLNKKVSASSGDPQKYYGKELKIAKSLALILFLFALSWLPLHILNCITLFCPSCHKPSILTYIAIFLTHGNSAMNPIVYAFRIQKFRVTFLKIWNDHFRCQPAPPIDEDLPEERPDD

Mus musculus [2] = assay: Induction of striatal movement in CD1 mouse at 20 to 200 mg/kg, po after 60 to 240 mins by Irwin test; type: functional, organism-based
Summary of the method: (§1)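 Irwin test in CD-1 mice, 5–6 weeks old, 4 per group. Compounds suspended in 0.1% Tween 80 in 0.5% CMC and given orally at 20, 100 and 200 mg/kg in 10 mL/kg. Behaviour recorded by camera at 60 and 240 min after dosing; stereotypies scored: sniffing (limbic), licking and biting (striatal).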

[3] = target: T2, Adenosine receptor A3 (Homo sapiens) (UniProt P0DMS8); assay: Inhibition of human adenosine A3 receptor at 10 uM
T2 sequence (whole entry): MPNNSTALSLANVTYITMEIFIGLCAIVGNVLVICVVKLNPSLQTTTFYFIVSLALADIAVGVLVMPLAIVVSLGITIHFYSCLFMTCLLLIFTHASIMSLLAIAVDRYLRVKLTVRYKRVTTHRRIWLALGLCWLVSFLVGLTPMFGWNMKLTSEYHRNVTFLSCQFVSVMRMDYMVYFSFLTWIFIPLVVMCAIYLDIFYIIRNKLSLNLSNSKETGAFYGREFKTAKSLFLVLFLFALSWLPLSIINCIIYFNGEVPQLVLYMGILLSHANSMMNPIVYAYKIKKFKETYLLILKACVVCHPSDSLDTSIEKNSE

Adenosine receptor A1 = target: T3, Adenosine receptor A1 (Homo sapiens, UniProt P30542); assay: Displacement of [3H]DPCPX from human recombinant adenosine A1 receptor expressed in CHO-K1 cells after 60 mins; type: cell-based
T3 sequence (P30542 whole entry): T1 sequence (whole entry)

Mus musculus [4] = assay: Induction of limbic movement in CD1 mouse at 20 to 200 mg/kg, po after 60 to 240 mins by Irwin test; type: functional, organism-based; settings: Limbic system; summary of the method: as §1
Adenosine receptor A2a [5] = target: T4, Adenosine receptor A2a (Homo sapiens, UniProt P29274); assay: Inhibition of human recombinant adenosine A2A receptor expressed in HEK293 cells at 10 uM; type: cell-based
Adenosine receptor A2a [6] = target: T4, Adenosine receptor A2a; assay: Displacement of [3H]ZM241385 from human recombinant adenosine A2A receptor expressed in HEK293 cells after 1 hr by competitive binding assay; type: cell-based
Summary of the method: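 HEK293 membranes expressing human A2A receptor pretreated with 2 IU/mL adenosine deaminase, 30 min at 37 °C. Competition with [3H]ZM241385 at its Kd (2 nM) using 5–10 µg protein and test compound 0.01–10,000 nM, 1 h at 4 °C in 50 mM Tris-HCl pH 7.4, 10 mM MgCl2. Nonspecific binding with 10 µM unlabeled ZM241385. Ki via Cheng–Prusoff; four experiments in triplicate.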

[7] = target: T2, Adenosine receptor A3 (Homo sapiens); assay: Binding affinity to human adenosine A3 receptor
Adenosine receptor A2a [8] = target: T4, Adenosine receptor A2a; assay: Antagonist activity at human adenosine A2A receptor expressed in HEK293 cells assessed as inhibition of NECA-induced cAMP accumulation incubated for 10 mins prior to NECA addition; type: functional, cell-based
Summary of the method: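 HEK-293 cells stably expressing human A2A, plated 48 h ahead. They were pretreated 10 min at 37 °C with 0.5 mM Ro20-1724 and 2 IU/mL adenosine deaminase, then compound (10^-4 to 10^-10 M) for 10 min at 37 °C, then 100 nM NECA for 20 min. cAMP was extracted and measured by enzyme immunoassay. IC50 came from nonlinear regression of four independent experiments.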

T4 sequence (P29274 whole entry): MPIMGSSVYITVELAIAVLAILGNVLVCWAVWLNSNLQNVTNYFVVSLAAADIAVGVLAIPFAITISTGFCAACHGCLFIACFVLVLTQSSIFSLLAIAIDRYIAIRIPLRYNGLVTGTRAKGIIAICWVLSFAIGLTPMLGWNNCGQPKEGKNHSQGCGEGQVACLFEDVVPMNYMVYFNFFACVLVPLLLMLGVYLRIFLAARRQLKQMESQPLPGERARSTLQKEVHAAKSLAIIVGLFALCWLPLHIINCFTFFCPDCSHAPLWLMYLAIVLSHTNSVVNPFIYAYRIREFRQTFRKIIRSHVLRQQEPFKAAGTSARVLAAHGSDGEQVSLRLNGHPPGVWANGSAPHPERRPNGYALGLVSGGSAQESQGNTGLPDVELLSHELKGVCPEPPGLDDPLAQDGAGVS

Row | SMILES | inhibition [1] | Activity (Mus musculus [2]) | inhibition [3] | Ki (Adenosine receptor A1) | Activity (Mus musculus [4]) | inhibition (Adenosine receptor A2a [5]) | Ki (Adenosine receptor A2a [6]) | Activity [7] | IC50 (Adenosine receptor A2a [8])
1 | CC(O)CCc1nc(N)c2nc(-n3nccn3)n(C)c2n1 (racemic) | Active | Active | 61% | 34 nM | Active | Active | 8.4 nM | inactive | –
2 | Cn1c(-n2nccn2)nc2c(N)nc(CCCCO)nc21 | Active | – | 47% | 150 nM | – | Active | – | inactive | –
3 | C[C@@H](O)CCc1nc(N)c2nc(-n3nccn3)n(C)c2n1 | – | – | – | 34 nM | – | – | 7.5 nM | – | –
4 | CC(=O)CCc1nc(N)c2nc(-n3nccn3)n(C)c2n1 | Active | Active | 56% | – | Active | Active | – | inactive | –
5 | CCCCc1nc(N)c2nc(-n3nccn3)n(C)c2n1 [ST1535] | – | – | – | 100 nM | – | – | – | – | 430 nM
6 | CCC(O)Cc1nc(N)c2nc(-n3nccn3)n(C)c2n1 (configuration not stated) | – | – | – | – | – | – | 64 nM | – | –
7 | CCCC(O)c1nc(N)c2nc(-n3nccn3)n(C)c2n1 (racemic) | Active | Active | 55% | 160 nM | Active | Active | – | inactive | –
8 | C[C@H](O)CCc1nc(N)c2nc(-n3nccn3)n(C)c2n1 | – | – | – | 53 nM | – | – | – | – | –
